# System: Pseudomonas aeruginosa
# Assay: Antimicrobial activity against Pseudomonas aeruginosa H1001 expressing luciferase gene assessed as ratio antimicrobial IC50 for drug to Bac2A peptide by luminescence assay
# Format: functional
# In short: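 Peptides are made by SPOT synthesis on cellulose, cleaved, and the spots placed in plate wells. Overnight P. aeruginosa H1001 (fliC::luxCDABE) is diluted 1:500 in 100 mM Tris-HCl pH 7.3 with 20 mM glucose and added to the wells. After 30 min, serial dilutions (8 rows) are made. Luminescence is read at 4 h. IC50 is taken from a sigmoid fit and expressed relative to Bac2A run in the same series.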
row,Substance,Ratio IC50
1,H-NKTGYRWRN-OH,8.33
2,H-FMWVYRYKK-OH,1.51
3,H-RWRWWKRWY-OH,0.2
4,H-GWGGKRRNF-OH,7.38
5,H-RWWRKWWIR-OH,0.24
6,H-GKRVWGRGR-OH,8.2
7,H-IKRVKRRKR-OH,2.93
8,H-RIKRWWWWR-OH,0.31
9,H-IRKKRRRWT-OH,6.59
10,H-RWYRKRWSW-OH,0.7
11,H-TRKVWWWRW-OH,0.76
12,H-KRWWRKWWR-OH,0.15
13,H-GSRRSVWVF-OH,2.3
14,H-KWWLVWKRK-OH,0.23
15,H-RWRWKRWWW-OH,0.25
16,H-RGRRQIGKF-OH,8.51
17,H-KRRRIWWWK-OH,0.4
18,H-ANRWGRGIR-OH,10.8
19,H-IWKRWRKRL-OH,0.33
20,H-YQRLFVRIR-OH,25

row,Substance,Ratio IC50
1,H-KRKIWWWIR-OH,0.28
2,H-RVFVKIRMK-OH,0.72
3,H-HGVWGNRKR-OH,7.95
4,H-WGRGGWTNR-OH,25
5,H-WRWYWWKKR-OH,0.22
6,H-KFWWWNYLK-OH,1.81
7,H-RKWRWRWLK-OH,0.31
8,H-GKFYKVWVR-OH,1.21
9,H-GVRVQRNSK-OH,25
10,H-RVWRNGYSR-OH,10.24
11,H-RVWFKRRWW-OH,0.26
12,H-VKRYYWRWR-OH,1.23
13,H-RWRIKFKRW-OH,0.26
14,H-GRRVMNQKR-OH,9.83
15,H-IRMWVKRWR-OH,0.61
16,H-IRGRIIFWV-OH,0.44
17,H-RWWIRKWWR-OH,0.21
18,H-RRIRRVRWG-OH,8.22
19,H-KRWWWWWKR-OH,0.22

# Reference: ChEMBL document CHEMBL1153389, “Identification of novel antibacterial peptides by chemoinformatics and machine learning” (2009)
